The text below walks through data of article PMC3514014 (Molecular and biochemical parasitology, 2010).

Experiment [1] relates to cathepsin C. To be noted: cited from earlier work.
For experiment [2], the system named is cathepsin C. To be noted: cited from earlier work. This is another data set of the same source.
In experiment [3] the target is T1, recombinant DPAP1 (rDPAP1) (Plasmodium falciparum, UniProt Q8IIJ9).
T1 sequence (Q8IIJ9 28-209 limits assumed): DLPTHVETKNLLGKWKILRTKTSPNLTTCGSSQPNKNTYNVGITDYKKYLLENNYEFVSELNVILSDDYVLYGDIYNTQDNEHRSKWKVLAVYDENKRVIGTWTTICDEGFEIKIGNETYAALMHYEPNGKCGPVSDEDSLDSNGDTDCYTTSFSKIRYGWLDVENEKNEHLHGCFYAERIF
T1 sequence (Q8IIJ9 370-599 limits assumed): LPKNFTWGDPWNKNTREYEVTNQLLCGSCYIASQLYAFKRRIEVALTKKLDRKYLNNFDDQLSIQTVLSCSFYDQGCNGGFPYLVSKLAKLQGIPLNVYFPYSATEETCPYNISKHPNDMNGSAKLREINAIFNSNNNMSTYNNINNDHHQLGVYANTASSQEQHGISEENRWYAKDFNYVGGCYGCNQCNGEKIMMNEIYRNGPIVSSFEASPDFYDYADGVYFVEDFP
T1 sequence (Q8IIJ9 600-700 limits assumed): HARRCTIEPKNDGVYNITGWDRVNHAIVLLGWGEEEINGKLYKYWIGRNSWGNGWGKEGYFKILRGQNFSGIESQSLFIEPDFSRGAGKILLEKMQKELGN
Format: biochemical. To be noted: for Km / kcat: rDPAP1, 25 °C, pH 6.0, 30 mM chloride, mean ± SD, triplicate, NH = no hydrolysis; for hydrolysis of the substrate: recombinant DPAP1, concentrations up to 500 μM.

Experiment [4] concerns the target T2, native DPAP1 (nDPAP1) (Plasmodium falciparum, UniProt Q8IIJ9).
T2 sequence (Q8IIJ9 28-209 limits assumed): T1 sequence (Q8IIJ9 28-209 limits assumed)
T2 sequence (Q8IIJ9 370-599 limits assumed): T1 sequence (Q8IIJ9 370-599 limits assumed)
T2 sequence (Q8IIJ9 600-700 limits assumed): T1 sequence (Q8IIJ9 600-700 limits assumed)
The format is biochemical. To be noted: for kcat: nDPAP1, 25 °C, pH 6.0, 30 mM chloride, mean ± SD, triplicate, NH = no hydrolysis; for hydrolysis of the substrate: native DPAP1, concentrations up to 500 μM.

In experiment [5] the test system is recombinant human cathepsin C. The format is biochemical. To be noted: for Km / kcat: 25 °C, pH 6.0, 30 mM chloride, mean ± SD, triplicate.
Experiment [6] addresses T2, native DPAP1 (nDPAP1). The experiment is described as follows: Inhibition of native DPAP1. The format is biochemical. To be noted: Fig. 4 and Fig. S4, stated in words.
In experiment [7] the target is T1, recombinant DPAP1 (rDPAP1). The experiment is described as follows: Inhibition of recombinant DPAP1. Format: biochemical. An outline of the steps:
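Recombinant E. coli-expressed DPAP1-His6, activated by TEV cleavage, at 0.8 nM. Run at 25 °C in 50 mM sodium MES pH 6.0 with 2 mM dithiothreitol and 1 mM EDTA, total chloride held at 30 mM with NaCl. Fluorogenic release read against an AMC standard, in triplicate. Rates taken from linear progress-curve segments after ~15 min lag; Ki by Dixon method.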

In experiment [8] the test system is cathepsin C. Put plainly: Inhibition of cathepsin C under the DPAP1 assay conditions. Format: biochemical, human. To be noted: assay conditions used for DPAP1.
Where [9] appears, read: recombinant DPAP1, Fig. 4 and Fig. S4, stated in words.

Where a SMILES comes first, the peptide text is derived from it. Where no end group is shown, it is not given here. The star is where a group is joined. ACC = NC(=O)Cc1cc(=O)oc2cc(N*)ccc12; AMC = Cc1cc(=O)oc2cc(N*)ccc12

On to `Cc1cc(=O)oc2cc(NC(=O)C(Cc3ccccc3)NC(=O)C(N)C(C)C)ccc12` (stereo not drawn) [Val-Phe-AMC] (H-Val-Phe-{AMC}; configuration not given here), for which the “increase in kcat/Km relative to Pro-Phe-AMC” value with cathepsin C [1] is listed as 10 fold.
For `NC(=O)[C@@H](N)Cc1ccccc1` [phenylalaninamide], in the experiment with cathepsin C [2], the “inhibition of cathepsin C” value is “competitively inhibited”.
Consider `Cc1cc(=O)oc2cc(NC(=O)[C@H](CCCN=C(N)N)NC(=O)[C@@H]3CCCN3)ccc12` [Pro-Arg-AMC] (H-Pro-Arg-{AMC}), for which the figures for the Km in experiment [3] and in experiment [5] were 79 ± 2 µM and 130 ± 10 µM, respectively. Moreover, the turnover number (kcat) (as a rule, the maximal rate divided by the concentration of active sites) was determined as 1.8 ± 0.1 s⁻¹ in experiment [3], 6.2 ± 0.4 s⁻¹ on native DPAP1 (nDPAP1) [4] and 490 ± 10 s⁻¹ in experiment [5].
On to `Cc1cc(=O)oc2cc(NC(=O)[C@H](CCCN=C(N)N)NC(=O)[C@@H](N)CCCN=C(N)N)ccc12` [Arg-Arg-AMC] (H-Arg-Arg-{AMC}), for which the “turnover of the substrate” value in experiment [5] is recorded as “no turnover”.
With Arg-Arg-{ACC}, the “hydrolysis of the substrate” value (in experiment [3]; on native DPAP1 (nDPAP1) [4]) was “no hydrolysis was observed” throughout.
In the case of `CC[C@H](N)C(=O)NNC(=O)N[C@@H](CCc1ccccc1)C(=O)N[C@@H](C)Cc1cccc(F)c1` [compound 1, 1-(2S-2-aminobutanoyl)-4-{2S-N-[2S-3-(m-fluorophenyl)propan-2-yl-amide]-4-phenylbutan-2-yl-amide}semicarbazide], the inhibition constant Ki result (at native DPAP1 (nDPAP1) [6]; in experiment [7] (setting [9])) was “sub-nanomolar” in each case. In addition, the type of inhibition entry in the experiment on cathepsin C [8] is “slow, tight-binding inhibitor”.
In the case of `CC[C@H](C)[C@H](N)C(=O)N[C@@H](CCCNC(=N)N)C(=O)Nc1ccc2c(CC(N)=O)cc(=O)oc2c1` [Ile-Arg-ACC], in experiment [3], the Km (as a rule, the substrate concentration at which the rate is half of its maximum) was 3.9 ± 0.2 µM and the turnover number (kcat) was determined as 0.072 ± 0.003 s⁻¹. Besides, in experiment [5], the Michaelis-Menten constant (Km) stood at 28 ± 2 µM and the kcat was 17 ± 1 s⁻¹.
Take `CC(C)[C@H](N)C(=O)N[C@@H](CCCNC(=N)N)C(=O)Nc1ccc2c(CC(N)=O)cc(=O)oc2c1` [Val-Arg-ACC] (H-Val-Arg-{ACC}): the Michaelis constant (Km) in experiment [3] was 20 ± 1 µM; in experiment [5], 51 ± 8 µM. The kcat came to 0.72 ± 0.02 s⁻¹ in experiment [3], 3.5 ± 0.1 s⁻¹ on native DPAP1 (nDPAP1) [4] and 180 ± 10 s⁻¹ in experiment [5].
With `CC[C@H](N)C(=O)NC(C#N)Cc1ccccc1` (stereo partly shown) [compound 2, S-2-aminobutyryl-phenylalanine-nitrile], the Ki result (at native DPAP1 (nDPAP1) [6]; in experiment [7] (setting [9])) was “single-digit nanomolar” in each case.
`NC(Cc1ccccc1)C(=O)NCC(=O)O` (racemic) [DL-Phe-Gly]: in the experiment on cathepsin C [2], the “inhibition of cathepsin C” value is listed as “competitively inhibited”.
With `N=C(N)NCCC[C@H](NC(=O)[C@@H](N)Cc1ccccc1)C(=O)Nc1ccc2c(CC(N)=O)cc(=O)oc2c1` [Phe-Arg-ACC] (H-Phe-Arg-{ACC}), the “hydrolysis of the substrate” value (in experiment [3]; on native DPAP1 (nDPAP1) [4]) was “no hydrolysis was observed” throughout. The mode of inhibition result in experiment [7] (rDPAP1, hydrolysis of Pro-Arg-AMC, Dixon analysis) is “purely competitive”. Further, in experiment [7] (rDPAP1, inhibition of hydrolysis of Pro-Arg-AMC, Dixon analysis), the inhibitory constant (Ki) (as a rule, the dissociation constant of the complex between target and ligand, obtained from inhibition or displacement) came out at 2200 nM. The “kinetic behaviour as substrate” value in experiment [5] (Fig. S3) is reported as “substrate inhibition was observed”.
Consider `N[C@@H](Cc1ccccc1)C(=O)N[C@@H](Cc1ccccc1)C(=O)O` [L-Phe-L-Phe] (H-Phe-Phe-OH), for which the “inhibition of cathepsin C” value with cathepsin C [2] was “competitively inhibited”.
